# Measured values taken from ChEMBL document CHEMBL1955721, “Syntheses and cellular investigations of 17(3)-, 15(2)-, and 13(1)-amino acid derivatives of chlorin e(6)” (J Med Chem, 2011).
# Columns and labels:
# [1] = tested on: HEp-2; assay: Ratio of IC50 for cytotoxicity against human Hep2 cells under dark condition to IC50 for human Hep2 cells in presence of 1 J/cm'2 light; assay type: functional
# [2] = Drug uptake in human Hep2 cell golgi at 10 uM after 18 hrs by fluorescence microscopic analysis; assay type: ADME, cell-based; details: hep-2, 18 h
# In short: (§1)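 HEp2 cells grown 48 h on glass-bottom wells, then exposed to 10 µM compound for 18 h. Co-stained 30 min at 37 °C with LysoSensor Green 50 nM, MitoTracker Green 250 nM, ER Tracker Blue/White 100 nM or BODIPY FL C5 ceramide. Washed three times with PBS. Organelle sites scored by fluorescence overlay microscopy as major or minor.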
# [3] = Drug uptake in human Hep2 cell mitochondria at 10 uM after 18 hrs by fluorescence microscopic analysis; assay type: ADME; details: hep-2, 18 h; in short: as §1
# [4] = Drug uptake in human Hep2 cell endoplasmic reticulum at 10 uM after 18 hrs by fluorescence microscopic analysis; assay type: ADME, cell-based; details: hep-2, 18 h; in short: as §1
# [5] = Drug uptake in human Hep2 cell lysosomes at 10 uM after 18 hrs by fluorescence microscopic analysis; assay type: ADME, cell-based, Lysosome; details: hep-2, 18 h; in short: as §1
# [6] = tested on: HEp-2; assay: Cytotoxicity against human Hep2 cells under dark condition after 18 hrs by celltiter blue assay; assay type: functional, cell-based; details: HEp-2, 18 h
# In short: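 HEp2 cells (passages 4–15) plated 7500/well and grown 48 h. Two-fold serial dilutions from 400 to 50 µM applied for 18 h in the dark. Medium replaced, then CellTiter Blue added and incubated 4 h. Untreated cells taken as 100% viable, 0.2% saponin-treated as 0%.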
# [7] = tested on: HEp-2; assay: Drug uptake in human Hep2 cells at 10 uM measured up to 25 hrs by […]; assay type: ADME, cell-based; details: hep-2, 24 h, in the assay text read “24 hrs” for “25 hrs”
# In short: (§2)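 HEp2 cells plated 7500/well and grown 48 h. Given 10 µM compound (final DMSO ≤1%, Cremophor 0.1%) for 0, 1, 2, 4, 8, 12 and 24 h. Washed with PBS and lysed in 0.25% Triton X-100. Intracellular compound read by intrinsic fluorescence (ex 355/em 650 nm) in a plate reader and normalized to cell number by CyQuant.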
# [8] = tested on: HEp-2; assay: Cytotoxicity against human Hep2 cells after overnight incubation followed by cells irradiated with 1 J/cm'2 light for 20 mins measured after overnight incubation by celltiter blue assay; assay type: functional, cell-based; details: HEp-2, light or radiation study
# In short: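 HEp2 cells in 50:50 DMEM:AMEM with 5% FBS, passages 4–15, plated 7500/well and grown 48 h. Loaded overnight at 6.25–100 µM. Medium then swapped for one with 50 mM HEPES pH 7.2. Irradiated 20 min with a 100 W halogen lamp through a 610 nm long-pass filter (~1 J/cm2), IR cut by 10 mm water, plate on ice-water. Incubated overnight at 37 °C, then CellTiter Blue viability read.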
# [9] = tested on: HEp-2; assay: Drug uptake in human Hep2 cells at 10 uM after 24 hrs by fluorescence microscopic analysis relative to chlorin e6; assay type: ADME, cell-based; details: hep-2, 24 h; in short: as §2
Compound,Drug uptake [2],Drug uptake [3],Drug uptake [4],Drug uptake [5],Drug uptake [7],fold change (FC) [9],Ratio IC50 [1],IC50 [6] [µM],IC50 [8] [µM]
C=Cc1c(C)c2cc3nc(c(CC(=O)O)c4[nH]c(cc5nc(cc1[nH]2)C(C)=C5CC)c(C)c4C(=O)O)[C@@H](CCC(=O)O)[C@@H]3C [CHLORIN E6],Not Active,Not Active,Active,Active,Active,,>19.2,> 400,20.8
C=Cc1c(C)c2cc3nc(c(CC(=O)OC)c4[nH]c(cc5nc(cc1[nH]2)C(C)=C5CC)c(C)c4C(=O)NCCC(=O)N[C@@H](CC(=O)O)C(=O)O)[C@@H](CCC(=O)OC)[C@@H]3C,Active,Not Active,Active,Active,Active,,468.2,384,0.82
C=Cc1c(C)c2cc3nc(c(CC(=O)OC)c4[nH]c(cc5nc(cc1[nH]2)C(C)=C5CC)c(C)c4C(=O)N[C@@H](CC(=O)O)C(=O)O)[C@@H](CCC(=O)OC)[C@@H]3C,Active,Active,Active,Active,Active,,466.6,285,0.61

# More lines, main results first:
Drug uptake [2],Drug uptake [3],Drug uptake [4],Drug uptake [5],Drug uptake [7],fold change (FC) [9],Compound,Ratio IC50 [1],IC50 [6] [µM],IC50 [8] [µM]
Active,Not Active,Active,Active,Active,,C=Cc1c(C)c2cc3nc(c(CC(=O)OC)c4[nH]c(cc5nc(cc1[nH]2)C(C)=C5CC)c(C)c4C(=O)OC)[C@@H](CCC(=O)N[C@@H](CCCCN)C(=O)OC)[C@@H]3C,>15.3,> 400,26.2
Not Active,Active,Active,Active,Active,,C=Cc1c(C)c2cc3nc(c(CC(=O)N[C@@H](CC(=O)O)C(=O)O)c4[nH]c(cc5nc(cc1[nH]2)C(C)=C5CC)c(C)c4C(=O)OC)[C@@H](CCC(=O)OC)[C@@H]3C,93.4,373,4
Active,Not Active,Active,Active,Active,,C=Cc1c(C)c2cc3nc(c(CC(=O)OC)c4[nH]c(cc5nc(cc1[nH]2)C(C)=C5CC)c(C)c4C(=O)NCCNC(=O)[C@@H](N)CCCCN)[C@@H](CCC(=O)OC)[C@@H]3C,200.3,268,1.34
Active,Not Active,Active,Active,,18,C=Cc1c(C)c2cc3nc(c(CC(=O)N[C@@H](CCCCN)C(=O)OC)c4[nH]c(cc5nc(cc1[nH]2)C(C)=C5CC)c(C)c4C(=O)OC)[C@@H](CCC(=O)OC)[C@@H]3C,>13.9,> 400,28.8
